Each structure is given as a SMILES string.

This data set can be described thus: Toxicity liver stage against HepG2, at 10uM. The data set is classed as cell-based. The following applies: human, HepG2-A16-CD81EGFP cells; read-out: INHIBITION
Details: test concentration 10 uM, cell line HepG2-A16-CD81EGFP. In a few lines:
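Uninfected HepG2-A16-CD81EGFP cells, 3 × 10^3 per well, 1536-well, plated on prespotted compound at 10 μM final, parasite-free screening media added to match infected plates; puromycin 10 μM positive, DMSO 0.5% negative; run in parallel with 48 h PbLuc assay at 37 °C, 5% CO2; viability by CellTiter-Glo luminescence, normalized to controls.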
For the compound `Fc1ccc(OCc2nnc([C@H]3CCN(Cc4cccnc4)C3)o2)cc1`, the cytotoxicity at 10 µM is -5.72%. Then `COc1ccc(-c2nc(C#N)c(N(C)C)o2)cc1S(=O)(=O)N1CCCC1`, with -0.773%; and `COc1ccccc1CNc1ccc2nncn2n1`, with 10.4%.

For `CCc1cc(=O)[nH]c(SCc2ccccn2)n1`, the cytotoxicity at 10 µM is -0.543%. The result for `CCSc1nnc(N2CCN(c3ccccc3)CC2)s1` reads -6.67%; that for `O=C(C[C@@H]1COC[C@H]2CN(Cc3ccsc3)C[C@@H]12)N1CCCC1`, 1.64%. `CCOC1CC2(CCN(C(C)=O)CC2)c2cc(F)ccc21` (centres undefined): the cytotoxicity at 10 µM is -143%. The result for `CCS(=O)(=O)N1CCOC2(COCCN(c3nccs3)C2)C1` (centres undefined) reads 7.4%; that for `COCC1c2nnn(CC3CC3)c2CCN1C(=O)c1cnccn1` (centres undefined), -140%.

`Cc1nc(-c2ccccc2F)sc1C(=O)N1CCN(C)CC1`: the cytotoxicity at 10 µM was 21%. The result for `CSc1[nH]nc(NC(=O)c2cccnc2)c1C#N` reads -4.87%. Then `Cc1nn(C)c2c(NCc3cccnc3)nc(C(C)C)nc12`, with 10.5%; and `CCn1cc(S(=O)(=O)Nc2nc3c(s2)CCCC3)cn1`, with 6.33%. The result for `COc1cc(NCc2ccncc2)c(-c2nn[nH]n2)cc1OC` reads 7.91%; that for `CCn1ccc(NC(=O)CN2C(=O)CC(C)(C)c3ccccc32)n1`, -5.01%; that for `CC(NC(=O)c1ccoc1)C(=O)N(C)Cc1cccc(C(F)(F)F)c1` (centres undefined), -13.6%. Consider `CS(=O)(=O)c1ccc(NC(=O)NC2(c3cccc(F)c3)CC2)cc1`, for which the cytotoxicity at 10 µM was 2.93%. As for `COCCN(C)C(=O)Nc1cc2c(cc1SC)OCCO2`, the cytotoxicity at 10 µM came to 4.69%. The result for `CC(CN1CCOCC1)NC(=O)N1CCN(S(C)(=O)=O)CC1` (centres undefined) reads 0.243%; that for `Cc1noc(CNC(=O)NCCc2ccc(Cl)cc2)n1`, 6.93%; that for `CCc1cc(=O)[nH]c(-c2ccc(NC(C)CN3CCOCC3)nc2)n1` (centres undefined), -145%.

As for `Cc1sc2ccccc2c1S(=O)(=O)NCCNC(=O)C(C)C`, the cytotoxicity at 10 µM is -0.238%. Then `CC(C)CCOc1ccc(C(C)NC(=O)CSCC(N)=O)cc1` (centres undefined), with 10.5%; and `N#CC1COCCN1S(=O)(=O)c1ccc2ccccc2c1` (centres undefined), with 6.45%.

As to `CC(C)C(=O)NS(=O)(=O)CCc1ccccc1`, the cytotoxicity at 10 µM was 0.67%. Consider `CC(C)NC(=O)N1CCC[C@H]1C(=O)NCCCc1cnn(C)c1`, for which the cytotoxicity at 10 µM was 0.00333%. The result for `O=C(NCCOc1ccc(Cl)cn1)Nc1ccccn1` reads 9.05%; that for `CC(NC(=O)CNC(=O)OC(C)(C)C)c1ccc(Cl)s1` (centres undefined), 2.99%. `Cc1ccc(F)c(C(=O)NC2CCC(N3C(=O)CCC3=O)CC2)c1` (centres undefined): the cytotoxicity at 10 µM is -6%. The result for `Cc1nnc(NCC(c2ccco2)N2CCCC2)c(C#N)c1C` (centres undefined) reads -3.04%. Then `Cc1cc(NC(=O)NCCc2cscn2)nn1C`, with 2.24%; and `CC(C)CCC(=O)Nc1ccc2oc(=O)n(CCN(C)C)c2c1`, with -9.15%; and `NC(=O)CCn1ccc(NC(=O)c2ccc(OCC3CC3)cc2)n1`, with 5.48%.

In the case of `N#Cc1ccnc(N2CCN(CC(O)c3ccc(F)cc3F)CC2)c1` (centres undefined), the cytotoxicity at 10 µM is -0.626%. The result for `O=C(c1csc(-c2ccco2)n1)N1CCN2CCCCC2C1` (centres undefined) reads 5.6%. The result for `C=C(C)CN(CC)S(=O)(=O)c1ccccc1C#N` reads -17.1%; that for `C[C@@H]1CN(c2ccc3c(Cl)ccnc3c2F)CC(C(N)=O)O1` (some centres undefined), 4.11%.

With `O=C(Cc1csc(N2CCNC2=O)n1)NC(c1ccccc1)C1CC1` (centres undefined), the cytotoxicity at 10 µM was -136%.

As to `O=C(CNC(=O)C1CC1)NCCOc1cccc(Cl)c1Cl`, the cytotoxicity at 10 µM stood at 5.04%. The result for `CN(C)c1ncc(CNS(=O)(=O)c2cc(F)ccc2Cl)n1C` reads 6.69%; that for `Clc1nc2ccccn2c1CNCC1CN(C2CC2)CCO1` (centres undefined), -3.06%; that for `Cc1ccc(N2CCCC(N3CCN(CC(F)F)CC3)C2=O)cc1` (centres undefined), 1.66%. Then `CC(CNS(=O)(=O)CCCC#N)c1ccsc1` (centres undefined), with 3.02%; and `COc1ccc(C)c(NC(=O)NCc2cccc(N(C)C)n2)c1`, with 6.13%; and `O=C(CNc1cccc(S(=O)(=O)C(F)F)c1)Nc1ccccc1`, with -48.4%. Then `CC(=O)c1ccc(CNC(=O)c2cc(C)nn2C)nc1C`, with 6.21%; and `CC(CN1CCOCC1)NC(=O)NCc1ccc(Cl)s1` (centres undefined), with 1.23%; and `CN1CCCCC1c1nc(Cc2cccc(F)c2)no1` (centres undefined), with -161%.

Take `O=C1N(CCc2ccccc2)CCCC12CCN(C(CO)CO)C2` (centres undefined): the cytotoxicity at 10 µM was -3.25%. As for `CCOc1ncccc1Cn1cc(-c2cncnc2)nn1`, the cytotoxicity at 10 µM was found to be 2.38%. With `C[C@@H]1CN(C(=O)Cn2ccc3ncccc3c2=O)C[C@H](C)O1`, the cytotoxicity at 10 µM is -5.64%.

Consider `COc1ccccc1OCCCc1cccc(C#N)n1`, for which the cytotoxicity at 10 µM was -5.62%. `COCC(NC(=O)c1cnc(-c2ccncc2)nc1)c1ccnn1C` (centres undefined): the cytotoxicity at 10 µM was -13.1%.

Take `CCNC(=O)[C@@H]1C[C@@H](N)CN1C(=O)c1cc2ccccc2[nH]1`: the cytotoxicity at 10 µM was -9.6%. Then `Cc1nc(-c2cccc(C(=O)O)c2)c[nH]1`, with -3.24%; and `CCC[C@@H]1CN(C(=O)CCc2ccco2)C[C@H]1NS(C)(=O)=O`, with -3.73%; and `COc1ccc(-n2ccnc2-c2cnc(N(C)C)nc2)cc1OC`, with -2.4%. As to `CCn1ncnc1C(C)Nc1cc(C2CC2)ncn1` (centres undefined), the cytotoxicity at 10 µM turned out to be 2.33%. With `O=C(NCCCc1ccc(F)cc1)c1ccc(N2CCOCC2)cc1`, the cytotoxicity at 10 µM was -4.45%.

`CSc1ncccc1C(=O)N1CCC2(CC1)OCCCC2O` (centres undefined): the cytotoxicity at 10 µM was -7.16%. The result for `COc1ccccc1OCc1cc(C(=O)N2CC(O)C2)n[nH]1` reads -1.02%; that for `Cc1cccc(C(=O)NCc2ccc(CS(N)(=O)=O)cc2)n1`, -1.07%; that for `Cn1cc(CCN2CCOC(CNc3cccnn3)C2)cn1` (centres undefined), 2.11%.

For `CC(C)(C)OC(=O)N1CCC(C(=O)NCCNc2ncccn2)CC1`, the cytotoxicity at 10 µM was -10.3%. Then `O=C(NCCNc1ncccn1)C1CCN(C(=O)N2CCCC2)CC1`, with -6.11%; and `COc1ccccc1C(=O)N1CCOCC1c1c(C)n[nH]c1C` (centres undefined), with -8.72%. The result for `CC(O)CN1CCC(CNCc2ccccc2F)CC1` (centres undefined) reads -11.4%; that for `Cc1noc(C2CCN(C(=O)c3ccc(C(F)(F)F)nc3)CC2)n1`, -6.16%. Then `OC(CN1CCC(c2ccn[nH]2)CC1)c1cccc(C(F)(F)F)c1` (centres undefined), with -12.1%; and `Cc1cnn(CC2CCCN2C(=O)c2ccccc2-n2cnnn2)c1` (centres undefined), with -35.7%; and `Cc1cccc(-n2ncc(C(=O)NCC3CCS(=O)(=O)C3)c2C)c1` (centres undefined), with -20.3%. For `COCCCNC(=O)c1c(C)noc1C(C)C`, the cytotoxicity at 10 µM was -28.2%. As to `CCOc1ncccc1CNC(=O)Nc1ccc(CC)cc1`, the cytotoxicity at 10 µM is -23.7%. The result for `O=C(CCOc1ccccc1Cl)N1CCN(c2cnccn2)CC1` reads -29.2%; that for `Cc1nnc(CN2CCN(C(C)c3nc(C4CC4)no3)CC2)o1` (centres undefined), -10.3%; that for `O=c1n(CCSCc2ccccc2Br)nc2ccccn12`, -3.95%.

As to `Cc1ccc(NC2CCN(C(=O)c3ccc(Cl)o3)CC2)nn1`, the cytotoxicity at 10 µM is -0.961%. Then `CNc1nc(CNC(=O)Nc2ccccc2-c2noc(C)n2)cs1`, with -6.56%; and `CC(C)c1nc(CN2CCCN(Cc3nnc(C4CC4)o3)CC2)no1`, with -0.794%.

As for `CC(NC(N)=O)C(=O)N1CCCN(Cc2nccn2C(C)C)CC1` (centres undefined), the cytotoxicity at 10 µM came out at 1.95%. Then `CCn1cnnc1CNC(=O)c1cc(Cl)ccc1O`, with 2.17%. The result for `Cc1ccc(NC(=O)N2CCC(NC(=O)c3ccc(C)o3)CC2)cc1` reads 0.385%; that for `N#CC1(C(=O)NCC2CCC3(CCNCC3)O2)CC1` (centres undefined), -5.22%; that for `Cc1ccc(CN2CCOCC3(CCN(Cc4cccs4)C3)C2)o1` (centres undefined), -5.61%. Then `CC(C)CN1CCC2(CC1)C(=O)Nc1ccc(C(=O)N(C)C)cc12`, with -1.18%; and `O=C(c1cccnc1)N1CCCC2(CCN(c3ccsc3)C2=O)C1` (centres undefined), with -1.29%. Turning to `Cc1nnc(N2CCCC3(CN(c4ccccn4)CCO3)C2)o1` (centres undefined), the cytotoxicity at 10 µM is -98.8%.

Consider `c1ccc(OCC2CC3(CCN(c4ncccn4)CC3)CO2)nc1` (centres undefined), for which the cytotoxicity at 10 µM worked out at 0.485%. The result for `CN(C)CCN1CCN(Cc2nccs2)Cc2cccnc21` reads -1.08%; that for `c1cncc(CN2CCC3(CC2)CC(c2cccnc2)CO3)c1` (centres undefined), 0.851%; that for `CC(C)CCN1CCc2cc(C(=O)N(C)C)c(NCC3CC3)nc2CC1`, 4.71%.

In the case of `Cc1oncc1C(=O)N[C@@H]1CN(c2ncccn2)C[C@@H]2CCCO[C@@H]21`, the cytotoxicity at 10 µM was determined as 6.21%.

In the case of `O=C(O)c1c(-c2cccnc2)ncc2c1CCN(Cc1ccccn1)C2`, the cytotoxicity at 10 µM is -1.43%. The result for `CC(C)(C)c1n[nH]cc1CNCC1CCN(CC(F)(F)F)C1` (centres undefined) reads 3.5%; that for `O=C(NCC1COCc2c(-c3ccncc3)nnn2C1)[C@H]1CCCO1` (some centres undefined), 1.9%. Then `Cn1cc(N2CC3(CCN(Cc4cccs4)CC3)OCC2=O)cn1`, with -8.13%. The result for `Cc1ccc(CN2CCC3(CC2)CCN(Cc2ccoc2)CC3)cc1` reads 3.47%. As for `O=C(c1ccoc1)N1CCO[C@]2(CCC[C@H]2COCc2cccnc2)C1`, the cytotoxicity at 10 µM stood at 4.58%. On to `COc1cccc(-n2cc3[nH]c(=O)n(C(C)C)n3c2=O)c1`, for which the cytotoxicity at 10 µM was -7.32%.

Values taken from ChEMBL document CHEMBL4513216, “Probing the Open Global Health Chemical Diversity Library for Multistage-Active Starting Points for Next-Generation Antimalarials” (ACS Infect Dis, 2020).
